A selection: hits, their analogues and other compounds. The true share with any hit is near 3.7%.
KCNK9 block: KCNK9 potassium channel inhibitors, primary screen, HEK293 cells, thallium flux; B-score at 10 µM; FluxOR thallium flux fluorescence; stronger effect = lower value; Potassium channel subfamily K member 9 (Homo sapiens), Q9NPC2; 1.2% of 310,000 active;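 active means ratio B-score over 3 SD below the library mean, with starting fluorescence within 5 SD of its mean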;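 further: negative B-score means less thallium flux so channel inhibition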
KCNK3 inh: human KCNK3 channel inhibitors, primary screen, CHO cells, FluxOR thallium flux, B-score; FluxOR fluorescence; stronger effect = lower value; B-score at 10 µM; 0.84% of 340,000 active; AID 602410, 2012;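 active means B-score under library mean minus 4 SD, starting fluorescence ratio at most library mean plus 5 SD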;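 further: more negative B-score means stronger inhibition of thallium flux through KCNK3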
KCNQ1 inh: inhibitors of human KCNQ1 channel, primary screen, cell-based, thallium flux, high-throughput | Potassium voltage-gated channel subfamily KQT member 1 (Homo sapiens), P51787 | CHO-K1 KCNQ1, FluxOR thallium flux fluorescence; stronger effect = higher value | B-score at 10 µM | 1.3% of 310,000 active | AID 2642, 2010;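 active means compounds whose thallium flux B-score, printed positive for inhibition, exceeds three library SD while starting fluorescence stays within three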;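 further: channel opened by potassium depolarization with thallium stimulus after 20 min compound exposure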
Kir21 inh: inhibitors of mouse Kir2.1 inward-rectifier potassium channel; Inward rectifier potassium channel 2 (Mus musculus), P35561; HEK293-Kir2.1, FluxOR thallium flux fluorescence; stronger effect = lower value; B-score at 10 µM; 0.85% of 310,000 active;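 active means fluorescence ratio B-score at or below minus 3 SD of library scores, with starting-brightness B-score within 2 SD, cut at about -4.2 in these data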;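 further: channel flux triggered by added potassium and thallium sulfate stimulus; B-score of peak minus minimum fluorescence over baseline after thallium stimulus; more negative B-score means stronger Kir2.1 block with less thallium influx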
Target sequence (P35561 whole entry, looked up): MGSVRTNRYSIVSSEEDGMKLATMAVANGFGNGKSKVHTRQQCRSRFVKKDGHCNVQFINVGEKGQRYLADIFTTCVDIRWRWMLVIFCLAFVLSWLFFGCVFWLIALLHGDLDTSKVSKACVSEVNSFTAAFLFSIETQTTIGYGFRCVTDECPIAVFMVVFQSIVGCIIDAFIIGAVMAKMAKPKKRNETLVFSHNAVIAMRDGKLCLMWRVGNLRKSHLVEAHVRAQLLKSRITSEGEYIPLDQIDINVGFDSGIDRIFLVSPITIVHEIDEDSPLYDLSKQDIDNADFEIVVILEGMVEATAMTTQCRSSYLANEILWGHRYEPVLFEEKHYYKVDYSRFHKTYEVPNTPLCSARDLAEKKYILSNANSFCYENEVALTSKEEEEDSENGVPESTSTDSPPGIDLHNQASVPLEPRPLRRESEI
hERG rescue: hERG rescue from dofetilide block, primary screen, cell-based, CHO-hERG, FluxOR thallium flux, dofetilide IC70; AID 1511, 2009; activation (rescue from dofetilide block), less the hit threshold, % at 10 µM; Voltage-gated inwardly rectifying potassium channel KCNH2 (Homo sapiens), Q12809; dofetilide IC70 present; 0.51% of 310,000 active;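 active means activation above the mean of controls blocked by dofetilide plus 5 SD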;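 further: thallium influx through hERG after potassium depolarization seen as dye fluorescence rise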
KCNQ1 act: potentiators or activators of KCNQ1 channel, primary screen, cell-based, thallium flux, high-throughput; Potassium voltage-gated channel subfamily KQT member 1 (Homo sapiens), P51787; CHO-K1 KCNQ1, thallium flux FluxOR fluorescence; stronger effect = higher value; B-score at 10 µM; 0.35% of 310,000 active; AID 2648, 2010;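 active means fluorescence ratio B-score, a plate-corrected score, at least three library SD, with initial intensity B-score within 5 SD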
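System: CHO-K1 cells stably expressing KCNQ1 / Medium: assay buffer for compound exposure, DMSO matched across wells / Reagent: thallium- and potassium-containing depolarizing buffer / Compound: one concentration, matched DMSO / Incubation: 20 min compound pretreatment at room temperature / Measured by: kinetic FluxOR fluorescence, 10 s baseline plus 110 s post-stimulus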
KCNK9 inh conf: KCNK9 potassium channel inhibitors, confirmation, HEK293 cells, thallium flux, duplicate. shares compounds with KCNK9 block. FluxOR thallium flux fluorescence. 43% of 4,900 active. inhibition, % at 10 µM;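 active means thallium signal inhibited by more than 5 SD of the compound-free buffer control wells, on both duplicate plates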;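 further: 0% = assay buffer control wells without compound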
Kir2-1 spec: mouse Kir2.1 channel inhibition, confirmation, selectivity assay for KCNK9 modulator project, cell-based, HEK293, thallium flux | shares compounds with KCNK9 block | Kir2.1 cells, FluxOR thallium flux fluorescence | inhibition, % at 10 µM | 4% of 4,900 active | AID 492993, 2010;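 active means thallium signal drop more than 5 SD beyond the mean of the no-compound control wells, seen in both duplicate plates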;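 further: signal is fluorescence rise after thallium addition divided by baseline fluorescence; plate controls were assay buffer only for no effect and full block by chlorpromazine control for full effect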
HEK293 Tl ctr: thallium flux in non-induced HEK293 cells, confirmation, counter-screen for KCNK9 inhibitor project, cell-based, second counter screen, non-induced KCNK9-HEK293; shares compounds with KCNK9 block; FluxOR thallium flux; inhibition, % at 10 µM; 40% of 4,900 active; AID 492997, 2010;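 active means thallium signal drop beyond 5 SD of the untreated control mean, on both duplicate plates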;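 further: plate controls were buffer only IC0 wells for no effect and SID17386958 at its maximal inhibitory level for full effect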
An asterisk follows results filed as active; i = inactive; . = no result given.

SMILES	KCNK9 block	KCNK3 inh	KCNQ1 inh	Kir21 inh	hERG rescue	KCNQ1 act	KCNK9 inh conf	Kir2-1 spec	HEK293 Tl ctr
CC1CCCN(S(=O)(=O)c2cccc(C(=O)OCC(=O)N(C)Cc3c(F)cccc3Cl)c2)C1 (stereo unspecified)	.	i	.	.	.	.	.	.	.
CC(=O)N(CCCCl)C(C#N)c1ccccc1 (stereo unspecified)	i	i	i	-1.6	-5	i	.	.	.
C[C@H](CO)N1C[C@H](C)[C@@H](CN(C)Cc2ccccc2)Oc2ccc(NC(=O)Cn3cnnn3)cc2C1=O	.	i	.	.	.	.	.	.	.
CCOP(=O)(OCC)c1nc(-c2cccc3ccccc23)oc1NCCc1ccc(OC)cc1	i	i	i	-0.26	-12	i	i	i	28%*
O=C(Cc1ccc(NC(=O)C2CCN(C(=O)c3ccccc3)CC2)cc1)Nc1cccc(C(=O)N2CCCCC2)c1	.	i	.	.	.	.	.	.	.
N#Cc1ccc(CSc2nnc(-c3ccccc3)n2Cc2ccco2)cc1	i	i	i	-1.7	-6	i	.	.	.
CCn1c(N2CCN(S(=O)(=O)c3ccccc3)CC2)nc2ccccc21	i	i	i	1	-6	i	.	.	.
CN(C)/C=C(/C#N)C(=O)c1cccc(Oc2ccc(C(C)(C)C)cc2)c1	i	i	i	0.47	-11	i	i	i	42%*
CCOC(=O)[C@H](C)N1[C@H](C)[C@H](c2ccccc2)Oc2ccc(Cl)cc2S1(=O)=O	.	i	.	.	.	.	.	.	.
Cc1cccc(NC(=O)c2ccc(Cl)c(S(=O)(=O)N3CCCCC3)c2)n1	i	i	i	0.02	-12	i	i	i	24%*
Cc1cccc(OCC(=O)Oc2ccc(Cl)cc2)c1	i	i	i	0.2	-5	i	.	.	.
COc1ccc(OCCOCCN2CCN(C)CC2)cc1	i	i	i	0.72	-2	i	.	.	.
N#CC1=C(N)SC(N)=C(C#N)C1c1c(Cl)cccc1Cl	i	i	i	0.56	-17	i	.	.	.
Cn1c(-c2cccs2)[n+](C)c2ccccc21	i	i	i	0.42	-3	i	.	.	.
COc1ccc2[nH]c3c(NCc4ccco4)ncnc3c2c1	i	.	i	1.6	-13	i	.	.	.
O=Cc1ccc(-c2cccs2)s1	.	i	.	.	.	.	.	.	.
COC(=O)C[C@H]1c2cc(C(F)(F)F)ccc2S(=O)(=O)N1Cc1ccccc1	i	i	i	-0.5	-11	i	.	.	.
COc1ccc(S(=O)(=O)Nc2ccccc2)cc1	i	i	i	0.67	-7	i	.	.	.
CCOc1ccccc1NC(=O)c1nc(-c2ccccc2)oc1C	-12*	i	i	0.06	-4	i	i	i	25%*
COc1ccc(S(=O)(=O)N2CCCc3ccccc32)cc1[N+](=O)[O-]	i	i	i	-2.9	-7	i	.	.	.
COc1cccc(OCc2cc(C(=O)N3CCN(C)C(c4ccccc4)C3)no2)c1 (stereo unspecified)	i	i	i	-1.8	-12	i	i	i	i
Cc1ccc(/C=N/n2cnc3sc(C)c(C)c3c2=O)o1	i	i	i	0.7	-9	i	i	i	i
Cn1c(N)c(C(=O)COC(=O)COc2ccccc2Cl)c(=O)n(C)c1=O	.	i	.	.	.	.	.	.	.
COc1cccc(OCC(=O)Nc2c3c(nn2-c2ccccc2)CS(=O)(=O)C3)c1	i	i	i	-0.25	-11	i	.	.	.
Cc1nc2c(C)cccn2c(=O)c1NC(=O)c1ccc2c(c1)OCO2	i	i	i	0.96	-13	i	.	.	.
SMILES	KCNK9 block	KCNK3 inh	KCNQ1 inh	Kir21 inh	hERG rescue	KCNQ1 act	KCNK9 inh conf	Kir2-1 spec	HEK293 Tl ctr
CCOC(=O)N1CCN(C(=O)c2cc3c(s2)-c2c(C)cccc2OC3)CC1	i	i	i	-0.01	-4	i	.	.	.
Cc1nn(-c2ccccc2)c(C)c1NC(=O)COC(=O)c1cccc(OC(F)F)c1	i	i	i	1.2	-20	i	.	.	.
CCn1c(SCC(=O)NC2CCCCC2)nnc1-c1cc2cccc(OC)c2o1	i	i	i	-1.2	-9	i	i	i	i
CCN(CC)C(=O)Oc1nnc(SC(C)C)n1-c1ccc(Cl)c(Cl)c1	i	i	i	2.2	-11	i	.	.	.
O=C(CSc1nc(=O)n2ccccc2n1)N1CCN(c2ccccc2)CC1	i	i	i	-0.8	-8	i	.	.	.
Cc1ncsc1C(=O)N1CCCC(CNS(=O)(=O)c2cccs2)C1 (stereo unspecified)	i	i	i	0.46	0	i	.	.	.
CC(C)Cc1nnc(NC(=O)c2cc([N+](=O)[O-])ccc2N2CCOCC2)s1	i	i	i	-0.01	-9	i	.	.	.
Cn1nc(C(=O)NCC2COc3ccccc3O2)c2ccccc2c1=O (stereo unspecified)	.	i	.	.	.	.	.	.	.
Cc1ccc(NC(=O)c2ccc3ccccc3n2)nc1	i	i	i	0.78	-14	i	.	.	.

Screens as filed in PubChem BioAssay.
